Results reported in ChEMBL document CHEMBL1132175, “Synthesis and in vivo evaluation of new contrast agents for cardiac MRI” (J Med Chem, 1999).
≈ marks a conversion by molar mass, not a printed value.

Experiments:
Mustela putorius furo [1] = assay: In vivo Myocardial MRI signal intensity (MRI IE)in ferrets induced by the compound at 50 umol/kg was measured at 180 min.; assay type: functional, Myocardium
Summary of the method: (§1)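 Ferrets received a bolus of 50 µmol/kg Gd complex. BAE and ABE were given as water-soluble pH 7 solutions; ABE used a 1.2-fold ligand excess and 10 mM Gd. BPE, BBE, BHE and BME were given in lecithin/cholesterol liposomes in 0.9% saline/20 mM HEPES pH 7.4. Myocardial signal was read on 1.5 T MRI (head coil) against an agarose phantom and compared with pre-agent control images. Imaging ran over 3 h.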

Mustela putorius furo [2] = assay: In vivo Myocardial MRI signal intensity (MRI IE)in ferrets induced by the compound at 50 umol/kg was measured at 30-60 min.; assay type: functional, Myocardium; summary of the method: as §1
[3] = Aqueous solubility of the compound; assay type: physicochemical; settings: water; read-out: S
Summary of the method: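 Gd–ligand 1:1 complexes were made from GdCl3 in water at pH 7.0 over a series of nominal concentrations around the expected precipitation point. Experimental concentration was taken as ΔR1(observed)/ρ1. ρ1 came from one well-dissolved sample whose Gd was measured by ICP-OES.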

Mustela putorius furo [4] = assay: In vivo Myocardial MRI signal intensity (MRI IE)in ferrets induced by the compound at 50 umol/kg was measured at 0-10 min.; assay type: functional, Myocardium; summary of the method: as §1
Mustela putorius furo [5] = assay: In vivo Myocardial MRI signal intensity (MRI IE)in ferrets induced by the compound at 50 umol/kg was measured at 180 min; assay type: functional, Myocardium; summary of the method: as §1

| Compound | solubility [3] [mM] | IE (Mustela putorius furo [1]) [%] | IE (Mustela putorius furo [2]) [%] | IE (Mustela putorius furo [4]) [%] | IE (Mustela putorius furo [5]) [%] |
| --- | --- | --- | --- | --- | --- |
| CCCCCC(=O)OCCN(CCN(CCOC(=O)CCCCC)CC(=O)N(CC(=O)O)CC(=O)O)CC(=O)N(CC(=O)O)CC(=O)O | 0.5 (≈ 345 µg/mL) | 30.1 | 41.7 | 32.3 |  |
| CCC(=O)OCCN(CCN(CCOC(=O)CC)CC(=O)N(CC(=O)O)CC(=O)O)CC(=O)N(CC(=O)O)CC(=O)O | 7 (≈ 4250 µg/mL) | 47.2 | 38.4 | 34.6 |  |
| CCCCCCCCCCCCCC(=O)OCCN(CCN(CCOC(=O)CCCCCCCCCCCCC)CC(=O)N(CC(=O)O)CC(=O)O)CC(=O)N(CC(=O)O)CC(=O)O | 0.015 (≈ 13.7 µg/mL) | 65.2 | 67.2 | 55.2 |  |

The next lines start with results.

| solubility [3] [mM] | Compound | IE (Mustela putorius furo [1]) [%] | IE (Mustela putorius furo [2]) [%] | IE (Mustela putorius furo [4]) [%] | IE (Mustela putorius furo [5]) [%] |
| --- | --- | --- | --- | --- | --- |
| 5 (≈ 3170 µg/mL) | CCCC(=O)OCCN(CCN(CCOC(=O)CCC)CC(=O)N(CC(=O)O)CC(=O)O)CC(=O)N(CC(=O)O)CC(=O)O | 39.3 | 52.1 | 53.1 |  |
| 30 (≈ 17400 µg/mL) | CC(=O)OCCN(CCN(CCOC(C)=O)CC(=O)N(CC(=O)O)CC(=O)O)CC(=O)N(CC(=O)O)CC(=O)O |  | 10.1 | 87.2 | 10.1 |
| 25 (≈ 15200 µg/mL) | CCCC(=O)OCCN(CCN(CCOC(C)=O)CC(=O)N(CC(=O)O)CC(=O)O)CC(=O)N(CC(=O)O)CC(=O)O | 38.5 | 43.6 | 42.8 |  |
